Data as given in ChEMBL document CHEMBL1138497, “Design and synthesis of small molecule glycerol 3-phosphate acyltransferase inhibitors” (J Med Chem, 2009).

Assay: Inhibition of mitochondrial glycerol 3-phosphate acyltransferase by liquid scintillation counting
Summary of the method: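 Mitochondrial GPAT preparation added to start reaction in mixture of 14C-labelled glycerol 3-phosphate and palmitoyl-CoA with a range of inhibitor concentrations; acylation quantified by scintillation counting. Triplicate points; IC50 taken as inhibitor level giving 50% of activity seen with DMSO vehicle alone.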

In order of falling IC50:
1. CCCCCS(=O)(=O)NCc1cccc(C(=O)O)c1  310 µM
2. CCCCCS(=O)(=O)NCc1ccc(C(=O)O)cc1  252 µM
3. O=C(O)c1ccc(NS(=O)(=O)Cc2ccccc2)cc1  221 µM
4. CCCCCS(=O)(=O)NCc1ccccc1C(=O)O  217 µM
5. O=C(O)c1ccc(NS(=O)(=O)CCc2ccccc2)cc1  206 µM
6. O=C(O)c1cccc(NS(=O)(=O)Cc2ccccc2)c1  178 µM
7. O=C(O)c1cccc(NS(=O)(=O)CCc2ccccc2)c1  164 µM
8. O=C(O)c1ccccc1NS(=O)(=O)CCc1ccccc1  152 µM
9. O=C(O)c1ccc(NS(=O)(=O)c2ccccc2)cc1  151 µM
10. CCCCCS(=O)(=O)Nc1ccc(CP(=O)(O)O)cc1  148 µM
11. O=C(O)c1ccccc1NS(=O)(=O)c1ccccc1  146 µM
12. CCCCCS(=O)(=O)Nc1cccc(CP(=O)(O)O)c1  141 µM
13. O=C(O)c1ccccc1NS(=O)(=O)Cc1ccccc1  140 µM
14. O=C(O)c1cccc(NS(=O)(=O)c2ccccc2)c1  138 µM
15. CS(=O)(=O)Nc1ccccc1C(=O)O  132 µM
16. CCCCCS(=O)(=O)Nc1ccccc1CP(=O)(O)O  129 µM
17. CCCCCCCCCS(=O)(=O)NCc1ccc(C(=O)O)cc1  129 µM
18. CCCCCCCCS(=O)(=O)Nc1ccc(O)cc1C(=O)O  116 µM
19. O=C(O)c1ccc(NS(=O)(=O)c2ccc(Cl)cc2)cc1  108 µM
20. O=C(O)c1ccccc1NS(=O)(=O)c1ccc(Cl)cc1  107 µM
21. CCCCCCCCS(=O)(=O)Nc1ccc(P(=O)(O)O)cc1  95.3 µM
22. CCCCCCCCS(=O)(=O)Nc1ccc(F)cc1C(=O)O  89 µM
23. CCCCCCCCCS(=O)(=O)Nc1ccc(C(=O)O)cc1  88.9 µM
24. CCCCCCCCCS(=O)(=O)NCc1cccc(C(=O)O)c1  83.5 µM
25. CCCCCCCCCS(=O)(=O)Nc1ccc(CP(=O)(O)O)cc1  81.3 µM
26. CCCCCCCCCS(=O)(=O)Nc1ccccc1CP(=O)(O)O  81.1 µM
27. O=C(O)c1cccc(NS(=O)(=O)c2ccc(Cl)cc2)c1  75.7 µM
28. CCCCCCCCCS(=O)(=O)Nc1cccc(C(=O)O)c1  73.9 µM
29. CCCCCCCCS(=O)(=O)Nc1ccccc1P(=O)(O)O  73.6 µM
30. CCCCCCCCS(=O)(=O)Nc1cccc(P(=O)(O)O)c1  72.4 µM
31. CCCCCCCCCS(=O)(=O)NCc1ccccc1C(=O)O  66.5 µM
32. CCCCCCCCCS(=O)(=O)Nc1cccc(CP(=O)(O)O)c1  62.8 µM
33. CCCCCCCCCS(=O)(=O)Nc1ccc(Cl)cc1C(=O)O  31.8 µM
34. CCCCCCCCCS(=O)(=O)Nc1ccccc1C(=O)O  24.7 µM
35. CCCCCCCCCCCCCCCCS(=O)(=O)Nc1ccccc1C(=O)O  18.3 µM
36. CCCCCCCCCCCCCCS(=O)(=O)Nc1ccccc1C(=O)O  17.4 µM
